Screens: PubChem, Johns Hopkins Ion Channel Center
RGS4 inh = inhibitors of human RGS4; hit rate 0.45% among 310,000; HEK293 M3R/RGS4 inducible, Fluo-4 calcium flux; hits give high values; triggered by carbachol at its EC20; B-score at 10 µM; AID 463165; P49798;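 active means B-score, a plate-corrected calcium signal, over three deviations above library mean, with baseline fluorescence within five deviations of library mean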;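 further: RGS4 expression induced by doxycycline in cells with stable M3 receptor; B-score is computed from the integrated fluorescence ratio over baseline after carbachol; higher B-score means a larger calcium signal and so more RGS4 inhibition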
Target sequence (P49798 whole entry, looked up): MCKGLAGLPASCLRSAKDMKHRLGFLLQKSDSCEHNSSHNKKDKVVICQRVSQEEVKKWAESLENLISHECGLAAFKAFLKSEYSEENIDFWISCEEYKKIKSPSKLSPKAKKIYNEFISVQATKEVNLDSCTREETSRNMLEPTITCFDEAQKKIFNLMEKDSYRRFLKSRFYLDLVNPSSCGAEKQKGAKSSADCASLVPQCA
MrgX1 antagonist = blocks BAM8-22 activation of human MrgX1 receptor; Q96LB2; MRGX1-HEK293 calcium flux, Fluo-4, BAM8-22 antagonism; hits give low values; B-score at 10 µM; hit rate 1.3% among 310,000;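 active means calcium-response B-score plate-corrected more than 3 library SD below zero, starting fluorescence within 5 deviations, no agonist response on first addition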;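 further: peak minus trough fluorescence over baseline after final BAM8-22 challenge near maximal dose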
Target sequence (Q96LB2 whole entry, looked up): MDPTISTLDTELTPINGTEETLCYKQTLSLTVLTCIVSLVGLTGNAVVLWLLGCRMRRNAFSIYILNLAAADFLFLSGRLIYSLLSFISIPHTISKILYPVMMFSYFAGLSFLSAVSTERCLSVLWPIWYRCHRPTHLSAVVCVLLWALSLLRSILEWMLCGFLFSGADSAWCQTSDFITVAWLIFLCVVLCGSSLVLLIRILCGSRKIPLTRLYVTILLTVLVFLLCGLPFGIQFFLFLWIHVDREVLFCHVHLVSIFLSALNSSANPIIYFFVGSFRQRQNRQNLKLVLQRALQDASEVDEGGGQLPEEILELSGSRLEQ
MrgX1 agonist = human MrgX1 receptor agonism, primary screen; hit rate 0.44% among 310,000; Q96LB2; B-score at 10 µM; AID 588627; MrgX1-HEK293 cells, Fluo-4 calcium fluorescence, agonist mode; hits give high values;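 active means calcium response B-score plate-corrected fluorescence ratio at least 3 library SD, with starting fluorescence B-score inside 5 SD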
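Material: HEK293 cells stably expressing human MrgX1 receptor | Quantity: 15,000 cells per well | Times: Cells plated overnight, dye loaded 0.5 h 37 °C, 0.5 h room temperature | Measured by: Kinetic Fluo-4 NW fluorescence of intracellular calcium | Control set: Positive and negative controls per plate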
MrgX1 allo act = allosterically activates human MrgX1 receptor signaling. Q96LB2. MrgX1-HEK293, Fluo-4 calcium flux, FDSS; hits give high values. B-score at 10 µM. hit rate 0.63% among 310,000. AID 588675;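 active means plate-corrected calcium response at least 3 library SD above typical, normal starting fluorescence, not activating the receptor alone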;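 further: compound read alongside a low EC10 to EC30 dose of BAM8-22 agonist; peak minus trough fluorescence over baseline measured at the second addition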
RGS4 act = RGS4 potentiation or activation. hit rate 0.92% among 310,000. B-score at 10 µM. HEK293 M3R/inducible RGS4, carbachol calcium flux Fluo4; hits give low values;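 active means B-score of the integrated calcium signal more than 4 SD below the library mean, with starting fluorescence not abnormally high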;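 further: negative B-score means reduced calcium response which marks RGS4 activation or potentiation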
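Test system: HEK293 cells with stable M3R and inducible RGS4; also added: carbachol at ECmax as muscarinic agonist stimulus; schedule: dye loading 30 min 37 °C, buffer rest 30 min RT; technique: kinetic calcium fluorescence imaging with Fluo4-AM dye, 2 µM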
An asterisk follows results filed as active; i = inactive; . = no result shown. Most compounds without a hit are left out; they make up all but 3.5% or so of the library.

SMILES	RGS4 inh	MrgX1 antagonist	MrgX1 agonist	MrgX1 allo act	RGS4 act
Clc1ccc(Cn2ncc3c(N4CCOCC4)ncnc32)cc1	i	i	i	i	i
CC(C)[C@H](NS(=O)(=O)c1ccccc1)C(=O)OCC(=O)Nc1ccccc1Sc1ccccc1	i	-6.44*	i	i	i
Cc1ccc(NC(=O)CN(C)S(=O)(=O)c2ccc(Br)s2)cc1F	i	i	i	i	i
COc1ccc(OC)c(/C=N/NC2=NS(=O)(=O)c3ccccc32)c1	i	i	i	i	i
CNC(=O)NC(=O)C(c1ccccc1)N(C)CC1COc2ccccc2O1 (stereo not given)	i	i	i	i	i
C=CCn1c(C)cc(C(=O)Cn2ncc(Cl)c(Cl)c2=O)c1C	i	i	i	i	i
O=[N+]([O-])c1c(NCCCO)cc(N2CCCCCC2)c2nonc12	i	i	i	i	i
CCOC(=O)c1ccc(NC(=O)c2cn(CCC#N)nc2-c2ccc3c(c2)OCCO3)cc1	i	i	i	i	i
CCCCCCCCNC(=O)c1ccc(C)cc1	i	i	32.5*	i	i
O=C(O)c1cccc(-c2ccc(/C=N/Nc3ccc([N+](=O)[O-])cc3)o2)c1	i	-7*	i	i	i
COc1ccc([C@@H]2CC=C(C(=O)O)CN2S(=O)(=O)c2ccc(Cl)cc2)cc1	.	i	i	7.96*	.
CN1CCN(C2=C(Cl)C(=O)C(c3cnc(N4CCCCC4)s3)=C(Cl)C2=O)CC1	i	i	i	i	-7.12*
O=C(O)c1cc(-c2ccc(/C=c3\sc4nc5ccc(Br)cc5n4c3=O)o2)ccc1Cl	i	i	41.8*	i	i
CC(=O)CCc1ccc(OCCCCN2CCC(Cc3ccccc3)CC2)cc1	i	i	i	i	-7.15*
C=CCn1c(SCC(=O)NCC2CCCO2)nc2scc(-c3ccccc3)c2c1=O (stereo not given)	i	-5.15*	i	i	i
Cc1cc(C(=O)NCc2csc(-c3ccccc3)n2)no1	i	i	i	i	i
COc1cccc(-c2nc(CS(=O)(=O)CC(=O)Nc3cc(F)ccc3F)c(C)o2)c1	i	i	i	i	i
CCC(CC)C(=O)Nc1cccc(/C(C)=N/NC(=O)c2ccccc2Cl)c1	i	i	i	i	i
O=C(CSCc1ccco1)c1ccc(Cl)s1	i	i	i	i	i
N/C(=N\OC(=O)c1ccc(Cl)c(Cl)c1)c1cccnc1	i	i	i	i	i
COc1ccc(Oc2ccc(/C=C/C(=O)c3ccc(O)cc3)cc2[N+](=O)[O-])cc1	i	-5.38*	i	i	i
COc1ccc([N+](=O)[O-])cc1NC(=O)Cc1noc2ccccc12	i	-9.68*	i	i	i
COc1ccc(NC(=O)c2cccc(NC3=NC4CS(=O)(=O)CC4S3)c2)cc1Cl (stereo not given)	i	i	i	i	i
Cc1cccc(C)c1OCC(=O)NNC(=S)NC(=O)C1CC1	i	i	62.7*	i	i
Cc1ccc(CNC(=O)C(=O)NCC2CCCN2S(=O)(=O)c2cccs2)cc1 (stereo not given)	i	i	i	i	i
SMILES	RGS4 inh	MrgX1 antagonist	MrgX1 agonist	MrgX1 allo act	RGS4 act
COc1cccc(-n2c(=O)n(Cc3ccccc3)c(=O)c3[nH]cnc32)c1	i	i	i	i	i
COc1ccc(-n2nc(C(=O)N3CCCCC3)c(C)c(C#N)c2=O)cc1	i	-5.83*	i	i	i
Cc1ccc([N+](=O)[O-])c(OCCn2cnc3ccccc32)c1	i	i	i	9.99*	i
NC(=S)N/N=C\c1ccccc1OCc1ccccc1	i	-8.74*	i	i	i
CCOc1cccc(/C=N/NC(=O)c2cc(C3CC3)[nH]n2)c1O	i	i	i	i	i
CC/C(=C\c1oc2cc3ccccc3cc2[n+]1CC)Nc1ccccc1	i	i	27*	i	i
COc1cc(C(CC(=O)Nc2ccc(Cl)cn2)N2Cc3ccccc3C2=O)cc(OC)c1OC (stereo not given)	i	i	i	i	i
O=c1oc2cc(O)ccc2cc1-c1nc2c(s1)CCc1ccccc1-2	.	i	i	i	.
COc1nccc(Nc2ccccc2)c1C#N	.	i	i	i	.
COc1cc(/C=C2\C(=O)NN(c3ccc(C)cc3)C2=O)cc([N+](=O)[O-])c1O	i	i	i	i	i
Cc1ccccc1OCCC(=O)Nc1ccc(N2CCOCC2)cc1N1CCOCC1	i	i	i	i	i
CN(C)S(=O)(=O)c1ccc(N2CCCC2)c(C(=O)NC2CCC(O)CC2)c1 (stereo not given)	i	i	i	i	i
Cc1ccc(C)c(CN2CCC(CNC(=O)Nc3ccc(Cl)cc3)CC2)c1	i	i	i	i	i
COc1ccc(NC2CCCN(C(=O)CCc3cn[nH]c3)C2)cc1 (stereo not given)	i	i	i	i	i
COc1c(CC=C(C)C)c(O)cc2oc(=O)c3c4ccc(O)cc4oc3c12	i	-10.7*	i	i	i
O=C(CCC(=O)N1CCN(c2ccc(O)cc2)CC1)c1ccc(Br)cc1	i	i	i	i	i
CCCCNc1c(-c2cccc(-c3cc(C(C)=O)cs3)c2)nc2ccc(C)cn12	i	i	i	i	-7.08*
Cc1ccc(C(=O)Nc2nnc(NC(=S)Nc3ccccc3)s2)cc1	i	i	i	i	i
CCOC(=O)COc1ccc(/C=C2/C(=O)NN(c3ccc(F)cc3)C2=O)cc1OC	i	i	46.3*	i	i
CC1(C)SC[C@H](C(=O)Nc2cccc(Cl)c2)N1C=O	i	i	i	i	i
COc1ccc2c(c1)c1nc3ccccc3nc1n2Cc1ccc(OC(C)C)c(OC)c1	i	-6.7*	i	i	i
COC(=O)c1ccc(N2CCc3ccccc32)c([N+](=O)[O-])c1	i	i	i	7.7*	i
Cc1cccc(NC(=O)CSc2nc(N)c(NC(=O)c3cccs3)c(=O)[nH]2)c1C	i	i	i	i	i
O=[N+]([O-])c1ccc(O)c(/C=N/NC2=NS(=O)(=O)c3ccccc32)c1	i	i	i	8.46*	i
